Each block holds one compound with its values, some of them ahead of it.
Columns and labels:
[1] = Inhibition of human p300-BHC domain (residues 1036-1822)/CBP-BHC domain (residues 1072-1859) expressed in Bac-to-Bac Baculovirus expression system assessed as inhibition of lysine residues acetylation in Histone H4 synthetic substrate preincubated for 30 mins followed by addition of substrate and acetyl coenzyme A and measured after 1 hr by TR-FRET assay
LNCaP-Clone-FGC = assay: Antiproliferative activity against AR-positive human LNCaP-Clone-FGC cells assessed as inhibition of cell proliferation measured after 5 days by luminiscent plate reader method; type: functional, cell-based; conditions: 120 h
Method in brief: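 LNCaP-FGC cells (androgen receptor-positive) were treated with compound for 5 days, then proliferation was read in a cell-growth assay. EC50 was derived from N = 2.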

[2] = Inhibition of human p300/CBP in human PC-3 cells assessed as decrease in H3K27 acetylation measured after 3 hrs by Fluorescence based plate reader assay; type: cell-based; conditions: PC-3, 3 h
Method in brief: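 PC-3 cells were treated with compound for 3 h, and the reduction in H3K27 acetylation was measured.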

Homo sapiens [3] = organism: Homo sapiens; assay: Ratio of EC50 for human p300/CBP in human PC-3 cells incubated for 24 hrs and measured 8 hr post washout to EC50 for human p300/CBP in human PC-3 cells measured after 24 hrs; type: cell-based
[4] = Inhibition of human p300/CBP in human PC-3 cells assessed as decrease in H3K27 acetylation measured after 48 hrs by Fluorescence based plate reader assay; type: cell-based; conditions: PC-3, 48 h
Homo sapiens [5] = organism: Homo sapiens; assay: Ratio of EC50 for human p300/CBP in human PC-3 cells incubated for 24 hrs and measured 1 hr post washout to EC50 for human p300/CBP in human PC-3 cells measured after 24 hrs; type: cell-based
Homo sapiens [6] = organism: Homo sapiens; assay: Ratio of EC50 for human p300/CBP in human PC-3 cells incubated for 24 hrs and measured 2 hr post washout to EC50 for human p300/CBP in human PC-3 cells measured after 24 hrs; type: cell-based
Homo sapiens [7] = organism: Homo sapiens; assay: Ratio of EC50 for human p300/CBP in human PC-3 cells incubated for 24 hrs and measured 24 hr post washout to EC50 for human p300/CBP in human PC-3 cells measured after 24 hrs; type: cell-based
[8] = Inhibition of human p300/CBP in human PC-3 cells assessed as decrease in H3K27 acetylation measured after 24 hrs by Fluorescence based plate reader assay; type: cell-based; conditions: PC-3, 24 h
[9] = Inhibition of human p300/CBP in human PC-3 cells assessed as decrease in H3K27 acetylation incubated for 24 hrs followed by compound washout and measured after 1 hr by Fluorescence based plate reader assay; type: cell-based
Method in brief: (§1)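 Washout assay. PC-3 cells were incubated with compound for 24 h, washed, and given fresh compound-free medium. Incubation then continued, and H3K27 acetylation was measured at set times from 1 to 48 h after washout. Inhibition is reported as EC50.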

Homo sapiens [10] = organism: Homo sapiens; assay: Ratio of EC50 for human p300/CBP in human PC-3 cells incubated for 24 hrs and measured 4 hr post washout to EC50 for human p300/CBP in human PC-3 cells measured after 24 hrs; type: cell-based
DU-145 = assay: Antiproliferative activity against human DU-145 cells assessed as inhibition of cell proliferation measured after 5 days by luminiscent plate reader method; type: functional, cell-based; conditions: DU-145, 120 h
Method in brief: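 DU-145 cells (androgen receptor-negative) were treated with compound for 5 days, then proliferation was read in a cell-growth assay. EC50 was derived from the dose response.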

Homo sapiens [11] = organism: Homo sapiens; assay: Ratio of EC50 for human p300/CBP in human PC-3 cells measured after 48 hr to EC50 for human p300/CBP in human PC-3 cells measured after 24 hrs; type: cell-based
[12] = Inhibition of human p300/CBP in human PC-3 cells assessed as decrease in H3K27 acetylation incubated for 24 hrs followed by compound washout and measured after 2 hr by Fluorescence based plate reader assay; type: cell-based; method in brief: as §1
[13] = Inhibition of human p300/CBP in human PC-3 cells assessed as decrease in H3K27 acetylation incubated for 24 hrs followed by compound washout and measured after 48 hr by Fluorescence based plate reader assay; type: cell-based; method in brief: as §1
[14] = Inhibition of human p300/CBP in human PC-3 cells assessed as decrease in H3K27 acetylation incubated for 24 hrs followed by compound washout and measured after 8 hr by Fluorescence based plate reader assay; type: cell-based; method in brief: as §1
[15] = Inhibition of human p300/CBP in human PC-3 cells assessed as decrease in H3K27 acetylation incubated for 24 hrs followed by compound washout and measured after 24 hr by Fluorescence based plate reader assay; type: cell-based; conditions: PC-3, 24 h; method in brief: as §1
Homo sapiens [16] = organism: Homo sapiens; assay: Ratio of EC50 for human p300/CBP in human PC-3 cells incubated for 24 hrs and measured 48 hr post washout to EC50 for human p300/CBP in human PC-3 cells measured after 24 hrs; type: cell-based
[17] = Inhibition of human p300/CBP in human PC-3 cells assessed as decrease in H3K27 acetylation incubated for 24 hrs followed by compound washout and measured after 4 hr by Fluorescence based plate reader assay; type: cell-based; method in brief: as §1

Structure (SMILES): C=CC(=O)NCC(C)(C)CNC(=O)Nc1ccc2c(c1)CC[C@@]21OC(=O)N(CC(=O)N(Cc2ccc(F)cc2)[C@@H](C)C(F)(F)F)C1=O
IC50 [1]: 185 nM
EC50 (LNCaP-Clone-FGC): 177 nM
EC50 [2]: 48 nM

Structure (SMILES): C=CS(=O)(=O)Nc1cccc(NC(=O)Nc2ccc3c(c2)CC[C@@]32OC(=O)N(CC(=O)N(Cc3ccc(F)cc3)[C@@H](C)C(F)(F)F)C2=O)c1
IC50 [1]: 604 nM
EC50 [2]: 1230 nM

Structure (SMILES): C=CS(=O)(=O)Nc1ccc(NC(=O)Nc2ccc3c(c2)CC[C@@]32OC(=O)N(CC(=O)N(Cc3ccc(F)cc3)[C@@H](C)C(F)(F)F)C2=O)cc1
IC50 [1]: 3020 nM

Structure (SMILES): C=CC(=O)Nc1ccc(NC(=O)Nc2ccc3c(c2)CC[C@@]32OC(=O)N(CC(=O)N(Cc3ccc(F)cc3)[C@@H](C)C(F)(F)F)C2=O)cc1
IC50 [1]: 22100 nM

Structure (SMILES): C=CC(=O)Nc1cccc(NC(=O)Nc2ccc3c(c2)CC[C@@]32OC(=O)N(CC(=O)N(Cc3ccc(F)cc3)[C@@H](C)C(F)(F)F)C2=O)c1
Ratio (Homo sapiens [3]): 11.3
EC50 [4]: 21 nM
Ratio (Homo sapiens [5]): 1.3
Ratio (Homo sapiens [6]): 1.5
IC50 [1]: 166 nM
Ratio (Homo sapiens [7]): 47.8
EC50 (LNCaP-Clone-FGC): 87 nM
EC50 [8]: 11 nM
EC50 [9]: 15 nM
EC50 [2]: 37 nM
Ratio (Homo sapiens [10]): 2.1
EC50 (DU-145): 1370 nM
Ratio (Homo sapiens [11]): 1.8
EC50 [12]: 17 nM
EC50 [13]: 656 nM
EC50 [14]: 129 nM
EC50 [15]: 544 nM
Ratio (Homo sapiens [16]): 57.7
EC50 [17]: 24 nM

Structure (SMILES): C=CC(=O)N1CCCN(C(=O)Nc2ccc3c(c2)CC[C@@]32OC(=O)N(CC(=O)N(Cc3ccc(F)cc3)[C@@H](C)C(F)(F)F)C2=O)C1
IC50 [1]: 2000 nM

Structure (SMILES): C=CS(=O)(=O)c1ccc(NC(=O)Nc2ccc3c(c2)CC[C@@]32OC(=O)N(CC(=O)N(Cc3ccc(F)cc3)[C@@H](C)C(F)(F)F)C2=O)cc1
IC50 [1]: 4270 nM

EC50 [4]: 253 nM
EC50 (LNCaP-Clone-FGC): 350 nM
EC50 [8]: 227 nM
EC50 [9]: > 10000 nM
EC50 [2]: 103 nM
EC50 [12]: > 10000 nM
EC50 [13]: > 10000 nM
EC50 [14]: > 10000 nM
EC50 [15]: > 10000 nM
EC50 [17]: > 10000 nM
Structure (SMILES): CNC(=O)Nc1ccc2c(c1)CC[C@@]21OC(=O)N(CC(=O)N(Cc2ccc(F)cc2)[C@@H](C)C(F)(F)F)C1=O [A-485]

— ChEMBL document CHEMBL4732268, “Discovery of a Potent and Selective Covalent p300/CBP Inhibitor” (ACS Med Chem Lett, 2021)
